For data set [1], the system named is Mus musculus. As to the kind of experiment: Toxicity in BALB/c nu/nu mouse xenografted with human DMS53 cells assessed as change in heart weight at 7.5 mg/kg, po administered for 3 times a week measured after 20 days. Format: organism-based, DMS-53. The arrangement: dose 7.5 mg/kg, route oral. The conditions noted are these: in vivo, 480 h. In short, it runs like this: (§1)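 Nude mice bearing DMS-53 xenografts gavaged 3 times/week for 20 days, vehicle 30% propylene glycol/saline, vehicle controls, n = 6-11 mice/condition. Sacrifice on day 20. Organ weights and hematological indices recorded. Spleen, kidney, liver, heart, lungs and brain examined histologically, hearts stained with Gomori Trichrome for fibrosis.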
In general terms: In xenograft studies the graft and the host belong to different species.

The test system of data set [2] is Mus musculus. As to the kind of experiment: Toxicity in BALB/c nu/nu mouse xenografted with human DMS53 cells assessed as change in brain histology at 3 mg/kg, iv administered for 5 days a week measured after 21 days by hematoxylin and eosin staining method. On the set-up: dose 3 mg/kg, route intravenous. The settings on record: in vivo, 504 h. In kind it is organism-based, DMS-53. In short, it runs like this:
(§2)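 DMS-53 xenografts in nude mice; dosing started at 100 mm3 tumor volume. Agents given iv via tail vein, 5 days/week for 21 days, vehicle 30% propylene glycol/saline, vehicle-treated controls. Mice sacrificed day 21. Body and organ weights and hematological indices recorded. Spleen, kidney, liver, heart, lungs and brain were stained with H&E, Perls' and Gomori Trichrome and read by an independent veterinary pathologist.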

The subject of data set [3] is Mus musculus. As to the kind of experiment: Toxicity in BALB/c nu/nu mouse xenografted with human DMS53 cells assessed as cardiac fibrosis at 7.5 mg/kg, po administered for 3 times a week measured after 20 days using Gomori Trichrome stain. Format: organism-based, Heart, DMS-53. On the set-up: dose 7.5 mg/kg, route oral. The conditions noted are these: in vivo, 480 h. In short, it runs like this: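 DMS-53 xenograft nude mice given oral gavage 3 times/week in 30% propylene glycol/saline for 20 days. Heart sections taken after 20 days were stained with Gomori Trichrome for fibrosis and viewed at 100×. Other organs were examined histologically.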

For data set [4], the system named is Mus musculus. As to the kind of experiment: Toxicity in BALB/c nu/nu mouse xenografted with human DMS53 cells assessed as change in platelet count at 3 mg/kg, iv administered for 5 days a week measured after 21 days. Format: organism-based, DMS-53. On the set-up: dose 3 mg/kg, route intravenous. The settings on record: in vivo, 504 h. In short, it runs like this: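 Nude mice carrying DMS-53 xenografts (treatment from 100 mm3) received iv tail-vein doses in 30% propylene glycol/saline, 5 days/week for 21 days. Hematological indices (RBC, hemoglobin, hematocrit, reticulocytes, WBC, platelets) were then compared with vehicle controls.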

Data set [5] concerns Mus musculus. As to the kind of experiment: Toxicity in BALB/c nu/nu mouse xenografted with human DMS53 cells assessed as vacuolation at 3 mg/kg, iv administered for 5 days a week measured after 21 days by hematoxylin and eosin staining method. Format: organism-based, DMS-53. The conditions noted are these: in vivo, 504 h. On the set-up: dose 3 mg/kg, route intravenous. In short, it runs like this: (§3)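 Nude mice with DMS-53 xenografts dosed by tail-vein iv injection in 30% propylene glycol/saline, starting at 100 mm3 tumour volume, 5 days/week for 21 days. Spleen, kidney, liver, heart, lungs and brain were stained with H&E, Perls' (Fe loading) and Gomori Trichrome (fibrosis) by standard methods, and an independent veterinary pathologist examined them.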

Data set [6] has as its system Mus musculus. Kind of data set: Toxicity in BALB/c nu/nu mouse xenografted with human DMS53 cells assessed as hepatocellular fibrosis at 3 mg/kg, iv administered for 5 days a week measured after 21 days by hematoxylin and eosin staining method. The conditions noted are these: in vivo, 504 h. Format: organism-based, DMS-53. On the set-up: dose 3 mg/kg, route intravenous. Put shortly:
as §3

The test system of data set [7] is Mus musculus. Kind of data set: Toxicity in BALB/c nu/nu mouse xenografted with human DMS53 cells assessed as cardiac fibrosis at 3 mg/kg, iv administered for 5 days a week measured after 21 days by […]. Format: organism-based, Heart, DMS-53. The arrangement: dose 3 mg/kg, route intravenous. The settings on record: in vivo, 504 h. Put shortly:
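DMS-53 xenograft nude mice given agents iv by tail vein 5 days/week in 30% propylene glycol/saline for 21 days. At sacrifice, heart sections were stained with Gomori Trichrome to detect fibrosis. Spleen, kidney, liver, heart, lungs and brain were also stained with H&E and Perls' and examined by an independent veterinary pathologist.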

Data set [8] deals with Mus musculus. As to the kind of experiment: Toxicity in BALB/c nu/nu mouse xenografted with human DMS53 cells assessed as change in RBC count at 3 mg/kg, iv administered for 5 days a week measured after 21 days. The arrangement: dose 3 mg/kg, route intravenous. Format: organism-based, DMS-53. The settings on record: in vivo, 504 h.
Data set [9] relates to Mus musculus. Kind of data set: Toxicity in BALB/c nu/nu mouse xenografted with human DMS53 cells assessed as body weight change at 7.5 mg/kg, po administered for 3 times a week measured after 20 days. The settings on record: in vivo, 480 h.
The test system of data set [10] is Mus musculus. As to the kind of experiment: Toxicity in BALB/c nu/nu mouse xenografted with human DMS53 cells assessed as change in hematopoetic cells in splenic red pulp at 3 mg/kg, iv administered for 5 days a week measured after 21 days by hematoxylin and eosin staining method. In kind it is organism-based, DMS-53. The arrangement: dose 3 mg/kg, route intravenous. The settings on record: in vivo, 504 h. In short, it runs like this:
as §2

The subject of data set [11] is Mus musculus. Kind of data set: Toxicity in BALB/c nu/nu mouse xenografted with human DMS53 cells assessed as change in hemoglobin level at 7.5 mg/kg, po administered for 3 times a week measured after 20 days. Format: organism-based, DMS-53. The arrangement: dose 7.5 mg/kg, route oral. The settings on record: in vivo, 480 h. Put shortly:
as §1

Data set [12] concerns Mus musculus. Kind of data set: Toxicity in BALB/c nu/nu mouse xenografted with human DMS53 cells assessed as change in lungs histology at 3 mg/kg, iv administered for 5 days a week measured after 21 days by hematoxylin and eosin staining method. The conditions noted are these: in vivo, 504 h. On the set-up: dose 3 mg/kg, route intravenous. Format: organism-based, DMS-53. In short, it runs like this:
as §2

Data set [13] deals with Mus musculus. As to the kind of experiment: Toxicity in BALB/c nu/nu mouse xenografted with human DMS53 cells assessed as change in hemoglobin level at 6 mg/kg, iv administered for 5 days a week measured after 21 days. In kind it is organism-based, DMS-53. The arrangement: dose 6 mg/kg, route intravenous. The settings on record: in vivo, 504 h. In short, it runs like this: as §2

The test system of data set [14] is Mus musculus. Kind of data set: Toxicity in BALB/c nu/nu mouse xenografted with human DMS53 cells assessed as change in hematocrit level at 7.5 mg/kg, po administered for 3 times a week measured after 20 days. Format: organism-based, DMS-53. The conditions noted are these: in vivo, 480 h. The arrangement: dose 7.5 mg/kg, route oral. In short, it runs like this: as §1

Data set [15] concerns Mus musculus. As to the kind of experiment: Toxicity in BALB/c nu/nu mouse xenografted with human DMS53 cells assessed as change in lung weight at 7.5 mg/kg, po administered for 3 times a week measured after 20 days. The conditions noted are these: in vivo, 480 h. On the set-up: dose 7.5 mg/kg, route oral. Format: organism-based, DMS-53. Put shortly: as §1
For data set [16], the system named is Mus musculus. As to the kind of experiment: Toxicity in BALB/c nu/nu mouse xenografted with human DMS53 cells assessed as change in brain histology at 8 mg/kg, iv administered for 5 days a week measured after 21 days by hematoxylin and eosin staining method. In kind it is organism-based, DMS-53. The settings on record: in vivo, 504 h. The arrangement: dose 8 mg/kg, route intravenous. In short, it runs like this: as §2

Data set [17] concerns Mus musculus. As to the kind of experiment: Toxicity in BALB/c nu/nu mouse xenografted with human DMS53 cells assessed as change in hematopoetic cells in splenic red pulp at 8 mg/kg, iv administered for 5 days a week measured after 21 days by hematoxylin and eosin staining method. Format: organism-based, DMS-53. The arrangement: dose 8 mg/kg, route intravenous. The settings on record: in vivo, 504 h. Put shortly: as §2

The test system of data set [18] is Mus musculus. Kind of data set: Toxicity in BALB/c nu/nu mouse xenografted with human DMS53 cells assessed as change in organ weight at 8 mg/kg, iv administered for 5 days a week measured after 21 days. In kind it is organism-based, DMS-53. On the set-up: dose 8 mg/kg, route intravenous. The settings on record: in vivo, 504 h. Put shortly: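 DMS-53 xenograft-bearing nude mice, treatment started at 100 mm3 tumour volume: iv tail-vein dosing in 30% propylene glycol/saline, 5 days/week for 21 days. Organs were weighed at sacrifice and compared with vehicle-control mice.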

The test system of data set [19] is Mus musculus. As to the kind of experiment: Toxicity in BALB/c nu/nu mouse xenografted with human DMS53 cells assessed as change in hemoglobin level at 4 mg/kg, iv administered for 5 days a week measured after 21 days. Format: organism-based, DMS-53. On the set-up: dose 4 mg/kg, route intravenous. The conditions noted are these: in vivo, 504 h. Put shortly: as §2

Data set [20] relates to Mus musculus. Kind of data set: Toxicity in BALB/c nu/nu mouse xenografted with human DMS53 cells assessed as change in brain histology at 4 mg/kg, iv administered for 5 days a week measured after 21 days by hematoxylin and eosin staining method. The settings on record: in vivo, 504 h. The arrangement: dose 4 mg/kg, route intravenous. Format: organism-based, DMS-53. In short, it runs like this:
as §2

For data set [21], the system named is Mus musculus. As to the kind of experiment: Toxicity in BALB/c nu/nu mouse xenografted with human DMS53 cells assessed as vacuolation at 8 mg/kg, iv administered for 5 days a week measured after 21 days by hematoxylin and eosin staining method. In kind it is organism-based, DMS-53. The arrangement: dose 8 mg/kg, route intravenous. The conditions noted are these: in vivo, 504 h. In short, it runs like this:
as §3

Data set [22] has as its system Mus musculus. Kind of data set: Toxicity in BALB/c nu/nu mouse xenografted with human DMS53 cells assessed as hepatocellular fibrosis at 4 mg/kg, iv administered for 5 days a week measured after 21 days by hematoxylin and eosin staining method. In kind it is organism-based, DMS-53. On the set-up: dose 4 mg/kg, route intravenous. The conditions noted are these: in vivo, 504 h. Put shortly: as §3

For data set [23], the system named is Mus musculus. As to the kind of experiment: Toxicity in BALB/c nu/nu mouse xenografted with human DMS53 cells assessed as change in RBC count at 20 mg/kg, po administered for 3 times a week measured after 20 days. Format: organism-based, DMS-53. The arrangement: dose 20 mg/kg, route oral. The settings on record: in vivo, 480 h.

For the compound `CCN(C)C(=S)NN=C(c1ccccn1)c1ccccn1.Cl`, the Activity entry is “Non-toxic” in the data set with Mus musculus [1]; “Non-toxic” with Mus musculus [2]; “Non-toxic” with Mus musculus [3]; “Toxic” in the data set on Mus musculus [4]; “Non-toxic” with Mus musculus [5]; “Non-toxic” in the data set with Mus musculus [6]. For the same compound, the Activity entry was “Non-toxic” in the data set on Mus musculus [7]; “Non-toxic” in the data set with Mus musculus [8]; “Non-toxic” in the data set with Mus musculus [9]; “Non-toxic” in the data set on Mus musculus [10]; “Toxic” in the data set on Mus musculus [11]; “Non-toxic” in the data set on Mus musculus [12]. Further, the Activity result in the data set with Mus musculus [13] is given as “Non-toxic”; in the data set with Mus musculus [14] it was “Toxic”; in the data set with Mus musculus [15], “Non-toxic”.

Take `CN(C(=S)NN=C(c1ccccn1)c1ccccn1)C1CCCCC1.Cl`: the Activity result was “Non-toxic” in the data set with Mus musculus [16]; “Non-toxic” in the data set on Mus musculus [17]; “Non-toxic” with Mus musculus [3]; “Toxic” with Mus musculus [18]; “Non-toxic” in the data set with Mus musculus [19]; “Non-toxic” in the data set with Mus musculus [20]. Also, the Activity entry is recorded as “Toxic” in the data set on Mus musculus [21], “Non-toxic” in the data set with Mus musculus [22] and “Non-toxic” in the data set with Mus musculus [23].
